Measured values reported in ChEMBL document CHEMBL4334464, “From Phenylthiazoles to Phenylpyrazoles: Broadening the Antibacterial Spectrum toward Carbapenem-Resistant Bacteria” (J Med Chem, 2019).
Values after ≈ are worked out from the molar mass of the structure shown. Active and inactive are the calls of the source. The calls are words filed in the database; no cut-off is given here.

What was measured:
Escherichia coli [1] = test: Antimicrobial activity against Escherichia coli JW55031 harboring deltatolC mutant after 18 to 20 hrs in aerobic condition by CLSI protocol based broth microdilution assay; format: functional
Staphylococcus aureus [2] = test: Antibacterial activity against Methicillin-sensitive Staphylococcus aureus NRS107 clinical isolates after 18 to 20 hrs in aerobic condition by CLSI protocol based broth microdilution assay; format: functional
Staphylococcus aureus [3] = test: Antibacterial activity against linezolid-resistant/Methicillin-resistant Staphylococcus aureus NRS119 clinical isolates after 18 to 20 hrs in aerobic condition by CLSI protocol based broth microdilution assay; format: functional
Staphylococcus aureus [4] = test: Antibacterial activity against Methicillin-resistant Staphylococcus aureus NRS123-USA400 clinical isolates after 18 to 20 hrs in aerobic condition by CLSI protocol based broth microdilution assay; format: functional
Staphylococcus aureus [5] = test: Antibacterial activity against Methicillin-resistant Staphylococcus aureus NRS385-USA500 clinical isolates after 18 to 20 hrs in aerobic condition by CLSI protocol based broth microdilution assay; format: functional
Staphylococcus aureus [6] = test: Antibacterial activity against vancomycin-resistant Staphylococcus aureus isolate 10 after 18 to 20 hrs in aerobic condition by CLSI-based broth microdilution assay; format: functional
Staphylococcus aureus [7] = test: Antibacterial activity against vancomycin-resistant Staphylococcus aureus isolate 12 after 18 to 20 hrs in aerobic condition by CLSI-based broth microdilution assay; format: functional
Staphylococcus aureus [8] = test: Bactericidal activity against methicillin-resistant Staphylococcus aureus NRS123-USA400 clinical isolates at 5 times MIC incubated over 24 hrs followed by replating on tryptic soy agar plate and further incubated for 18 to 20 hrs by time kill assay; format: functional, organism-based
Enterococcus faecium = test: Antibacterial activity against vancomycin-resistant Enterococcus faecium ATCC 700221 clinical isolates after 18 to 20 hrs in aerobic condition by CLSI-based broth microdilution assay; format: functional
Clostridioides difficile = test: Antibacterial activity against Clostridium difficile ATCC BAA 1870 incubated for 48 hrs in anaerobic condition by CLSI-based broth microdilution assay; format: functional; conditions: ATCC BAA 1870, 48 h
Acinetobacter baumannii [9] = test: Antibacterial activity against Acinetobacter baumannii NR 17786 clinical isolates after 18 to 20 hrs in aerobic condition by CLSI-based broth microdilution assay; format: functional
Escherichia coli [10] = test: Antibacterial activity against Escherichia coli BW25113 clinical isolates after 18 to 20 hrs in aerobic condition by CLSI-based broth microdilution assay; format: functional
Escherichia coli [11] = test: Antibacterial activity against Escherichia coli ATCC 25922 clinical isolates after 18 to 20 hrs in aerobic condition by CLSI-based broth microdilution assay; format: functional
Klebsiella pneumoniae [12] = test: Antibacterial activity against Klebsiella pneumoniae BAA-1706 clinical isolates after 18 to 20 hrs in aerobic condition by CLSI-based broth microdilution assay; format: functional
Klebsiella pneumoniae [13] = test: Antibacterial activity against Klebsiella pneumoniae BAA-1144 clinical isolates after 18 to 20 hrs in aerobic condition by CLSI-based broth microdilution assay; format: functional
Salmonella enterica = test: Antibacterial activity against Salmonella enterica NR-170 clinical isolates after 18 to 20 hrs in aerobic condition by CLSI-based broth microdilution assay; format: functional
Salmonella enteritidis [14] = test: Antibacterial activity against Salmonella enteritidis ATCC 13076 clinical isolates after 18 to 20 hrs in aerobic condition by CLSI-based broth microdilution assay; format: functional, Salmonella enterica subsp. enterica serovar Enteritidis; conditions: Salmonella enterica
Salmonella enteritidis [15] = test: Antibacterial activity against Salmonella enteritidis ATCC 14028 clinical isolates after 18 to 20 hrs in aerobic condition by CLSI-based broth microdilution assay; format: functional, Salmonella enterica subsp. enterica serovar Enteritidis; conditions: Salmonella enterica
Pseudomonas aeruginosa [16] = test: Antibacterial activity against Pseudomonas aeruginosa ATCC 15442 clinical isolates after 18 to 20 hrs in aerobic condition by CLSI-based broth microdilution assay; format: functional
Klebsiella pneumoniae [17] = test: Antibacterial activity against carbapenem-resistant Klebsiella pneumoniae ATCC BAA-1705 clinical isolates after 18 to 20 hrs in aerobic condition by CLSI-based broth microdilution assay; format: functional
Klebsiella pneumoniae [18] = test: Antibacterial activity against carbapenem-resistant Klebsiella pneumoniae ATCC BAA-2146 clinical isolates after 18 to 20 hrs in aerobic condition by CLSI-based broth microdilution assay; format: functional
Acinetobacter baumannii [19] = test: Antibacterial activity against carbapenem-resistant Acinetobacter baumannii ATCC BAA 1605 clinical isolates after 18 to 20 hrs in aerobic condition by CLSI-based broth microdilution assay; format: functional
Staphylococcus aureus [20] = test: Antibacterial activity against methicillin-resistant Staphylococcus aureus NRS123-USA400 infected in mouse J774 cells assessed as reduction in intracellular bacterial cells at 2 times MIC incubated for 24 hrs followed by re-plating on TSA plate and measured after 18 to 22 hrs relative to control; format: functional; design: scale not given: the % may be the effect or the level left
Outline: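 J774 murine macrophages were infected with MRSA USA400 and then treated at 2×MIC for 24 h, in triplicate. The read-out was percent reduction in intracellular colony-forming units versus untreated infected cells.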

[21] = Stability in human liver microsomes assessed as compound remaining incubated for 15 mins in presence of NADPH by LC/MS/MS analysis; format: ADME, Microsome; conditions: read-out: Stability
Outline: (§1)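 Two independent runs (1st and 2nd) were done at each time point, and the mean percent remaining is reported. Incubations were run both with and without NADPH. Half-life and intrinsic clearance (Clint) were derived from the time-course data.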

[22] = Stability in human liver microsomes assessed as compound remaining measured immediately in absence of NADPH by LC/MS/MS analysis; format: ADME, Microsome; conditions: read-out: Stability; outline: as §1
[23] = Intrinsic clearance in human liver microsomes in absence of NADPH by LC/MS/MS analysis; format: ADME, Microsome; conditions: read-out: CLH
[24] = tested on: Staphylococcus epidermidis; test: Ratio of MBC to MIC for Staphylococcus epidermidis NRS101 clinical isolates; format: functional
Enterococcus faecalis = test: Ratio of MBC to MIC for vancomycin-resistant Enterococcus faecalis ATCC 51299 clinical isolates; format: functional
Streptococcus pneumoniae = test: Ratio of MBC to MIC for […] Streptococcus pneumoniae ATCC 700677 clinical isolates; format: functional
Acinetobacter baumannii [25] = test: Ratio of MBC to MIC for Acinetobacter baumannii ATCC BAA 1141 clinical isolates; format: functional
Acinetobacter baumannii [26] = test: Ratio of MBC to MIC for Acinetobacter baumannii ATCC BAA 1747 clinical isolates; format: functional
Escherichia coli [27] = test: Ratio of MBC to MIC for Escherichia coli BW25113 clinical isolates; format: functional
Escherichia coli [28] = test: Ratio of MBC to MIC for Escherichia coli ATCC 35150 clinical isolates; format: functional
Salmonella enteritidis [29] = test: Ratio of MBC to MIC for Salmonella enteritidis ATCC 14028 clinical isolates; format: functional, Salmonella enterica subsp. enterica serovar Enteritidis
Pseudomonas aeruginosa [30] = test: Ratio of MBC to MIC for Pseudomonas aeruginosa ATCC 25619 clinical isolates; format: functional
Acinetobacter baumannii [31] = test: microbe, parasite or virus in culture; conditions: ATCC BAA 1747
Escherichia coli [32] = test: microbe, parasite or virus in culture; conditions: ATCC 1411
Pseudomonas aeruginosa [33] = test: microbe, parasite or virus in culture; conditions: ATCC 9027
Staphylococcus aureus [34] = test: Antibiofilm activity against methicillin-resistant Staphylococcus aureus NRS384-USA300 clinical isolates assessed as inhibition of biofilm formation at 0.5 times MIC incubated for 24 hrs by crystal violet staining based spectrophotometric method relative to control; format: functional

SMILES | MIC (Escherichia coli [1]) [µg/mL] | MIC (Staphylococcus aureus [2]) [µg/mL] | MIC (Staphylococcus aureus [3]) [µg/mL] | MIC (Staphylococcus aureus [4]) [µg/mL] | MIC (Staphylococcus aureus [5]) [µg/mL] | MIC (Staphylococcus aureus [6]) [µg/mL] | MIC (Staphylococcus aureus [7]) [µg/mL] | Activity (Staphylococcus aureus [8]) | MIC (Enterococcus faecium) [µg/mL] | MIC (Clostridioides difficile) [µg/mL] | MIC (Acinetobacter baumannii [9]) [µg/mL] | MIC (Escherichia coli [10]) [µg/mL] | MIC (Escherichia coli [11]) [µg/mL] | MIC (Klebsiella pneumoniae [12]) [µg/mL] | MIC (Klebsiella pneumoniae [13]) [µg/mL] | MIC (Salmonella enterica) [µg/mL] | MIC (Salmonella enteritidis [14]) [µg/mL] | MIC (Salmonella enteritidis [15]) [µg/mL] | MIC (Pseudomonas aeruginosa [16]) [µg/mL] | MIC (Klebsiella pneumoniae [17]) [µg/mL] | other results
C/C(=N\NC1=NCCN1)c1cnn(-c2ccc(C#CC3CCCC3)cc2)c1C | 4 (≈ 10.7 µM) | 2 (≈ 5.34 µM) | 4 (≈ 10.7 µM) | 4 (≈ 10.7 µM) | 4 (≈ 10.7 µM) | 8 (≈ 21.4 µM) | 4 (≈ 10.7 µM) | Active | 4 (≈ 10.7 µM) | 4 (≈ 10.7 µM) | 16 (≈ 42.7 µM) | 64 (≈ 171 µM) | 32 (≈ 85.4 µM) | 32 (≈ 85.4 µM) | 64 (≈ 171 µM) | 32 (≈ 85.4 µM) | 32 (≈ 85.4 µM) | 32 (≈ 85.4 µM) | 64 (≈ 171 µM) | 64 (≈ 171 µM) | MIC (Klebsiella pneumoniae [18]): 64 µg/mL (≈ 171 µM); MIC (Acinetobacter baumannii [19]): 16 µg/mL (≈ 42.7 µM); Activity (Staphylococcus aureus [20]): 98.4%; remaining at 0.25 h [21]: 99%; remaining at 0 min [22]: 100%; microsomal CLint [23]: < 116 µL/min/mg; Ratio [24]: <3; Ratio (Enterococcus faecalis): <3; Ratio (Streptococcus pneumoniae): <3; Ratio (Acinetobacter baumannii [25]): >=1; Ratio (Acinetobacter baumannii [26]): >=1; Ratio (Escherichia coli [27]): >=1; Ratio (Escherichia coli [28]): >=1; Ratio (Salmonella enteritidis [29]): >=1; Ratio (Pseudomonas aeruginosa [30]): >=1; MIC (Acinetobacter baumannii [31]): 16 µg/mL (≈ 42.7 µM); MIC (Escherichia coli [32]): 64 µg/mL (≈ 171 µM); MIC (Pseudomonas aeruginosa [33]): 32 µg/mL (≈ 85.4 µM)
C/C(=N\NC(=N)N)c1cnn(-c2ccc(C#Cc3ccccc3)cc2)c1C | 2 (≈ 5.61 µM) | 2 (≈ 5.61 µM) | 1 (≈ 2.81 µM) | 2 (≈ 5.61 µM) | 1 (≈ 2.81 µM) | 1 (≈ 2.81 µM) | 2 (≈ 5.61 µM) | Active | 1 (≈ 2.81 µM) | 4 (≈ 11.2 µM) | 8 (≈ 22.4 µM) | 8 (≈ 22.4 µM) | 4 (≈ 11.2 µM) | 8 (≈ 22.4 µM) | 8 (≈ 22.4 µM) | 8 (≈ 22.4 µM) | 8 (≈ 22.4 µM) | 16 (≈ 44.9 µM) | 32 (≈ 89.8 µM) | 16 (≈ 44.9 µM) | MIC (Klebsiella pneumoniae [18]): 16 µg/mL (≈ 44.9 µM); MIC (Acinetobacter baumannii [19]): 4 µg/mL (≈ 11.2 µM); inhibition (INH) (Staphylococcus aureus [34]): 50%; Ratio [24]: <3; Ratio (Enterococcus faecalis): <3; Ratio (Streptococcus pneumoniae): <3; Ratio (Acinetobacter baumannii [25]): >=1; Ratio (Acinetobacter baumannii [26]): >=1; Ratio (Escherichia coli [27]): >=1; Ratio (Escherichia coli [28]): >=1; Ratio (Salmonella enteritidis [29]): >=1; Ratio (Pseudomonas aeruginosa [30]): >=1; MIC (Acinetobacter baumannii [31]): 4 µg/mL (≈ 11.2 µM); MIC (Escherichia coli [32]): 8 µg/mL (≈ 22.4 µM); MIC (Pseudomonas aeruginosa [33]): 16 µg/mL (≈ 44.9 µM)
